Screening results as filed in PubChem.
Tn7 DDE FP: disrupts Tn7 cyclic peptide binding to fibrin D-Dimer-E complex; AID 720508; P02675; FP displacement of FITC-Tn7 peptide from fibrin DD(E); 0% = median of compound wells per plate; inhibition, % at 8.3 µM; 370,000 tested, 0.13% active;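 active means inhibition above the mean of compounds falling within the control limits plus 3 SD of them, cut at about 14% in these data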
Target sequence (P02675 whole entry, looked up): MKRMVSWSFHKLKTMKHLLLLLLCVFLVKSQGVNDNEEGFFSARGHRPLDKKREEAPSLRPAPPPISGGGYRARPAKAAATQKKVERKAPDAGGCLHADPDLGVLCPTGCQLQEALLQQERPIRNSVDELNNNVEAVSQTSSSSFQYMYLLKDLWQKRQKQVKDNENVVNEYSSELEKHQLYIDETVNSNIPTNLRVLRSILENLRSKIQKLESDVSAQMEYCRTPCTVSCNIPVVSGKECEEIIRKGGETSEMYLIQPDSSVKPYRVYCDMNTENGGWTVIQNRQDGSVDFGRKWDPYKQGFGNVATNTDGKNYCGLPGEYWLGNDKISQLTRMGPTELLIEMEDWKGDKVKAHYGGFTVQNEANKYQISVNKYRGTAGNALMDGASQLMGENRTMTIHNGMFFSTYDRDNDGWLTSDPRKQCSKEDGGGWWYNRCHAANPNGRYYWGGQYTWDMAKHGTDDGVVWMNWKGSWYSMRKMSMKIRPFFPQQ
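Test system – human fibrin DD(E) · Times – 10 min preincubation, 3 h with tracer, room temperature · Detection – fluorescence polarization of the labelled Tn7 tracer · Measure – percent inhibition normalized to high-control wells · Benchmarks – high control wells with 10 µM unlabelled Aha-Tn7 peptide (full inhibition) · Repeats – singlicate testing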
CRFR2-BP antag: CRF-BP/CRF-R2 complex antagonism; HEK293 CRF-R2/CRF-BP, CRF-induced calcium fluorescence; inhibition, % at 11.8 µM; 350,000 tested, 0.59% active; AID 588475;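 active means inhibition of the ligand-induced calcium signal above about 50% at the single tested concentration, limit read from the data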
proKLK7 act: proKLK7 (human) activation, primary screen | 370,000 tested, 0.9% active | AID 652039 | activation, % at 7 µM | purified proKLK7, EDANS-DABCYL substrate fluorescence; 100% is mature enzyme control, 0% vehicle | P49862;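 active means activation above the mean of all tested compounds plus 3 SD, computed per campaign excluding outliers beyond control limits, cut at about 13% in these data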
CendR NRP1 mod: alters CendR peptide binding to human NRP-1; inhibition, % at 25 µM; 360,000 tested, 0.85% active; FAM-RPARPAR peptide binding to NRP-1, fluorescence polarization;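 active means inhibition or corrected inhibition above about 18%, plus a signal ratio from 0.5 to 1.5, limit read from the data, passing the limit was not always enough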
CRFBP-R2 agonist: agonists of human CRF-binding protein/CRF-R2 receptor complex. HEK293 CRF-R2/CRF-BP, calcium dye fluorescence (FLIPR); percent of saturating CRF peptide response. activation, % at 13.2 µM. 350,000 tested, 0.46% active. AID 588473;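 active means activation of at least 50%, plus an integration ratio under a set limit after plate pattern correction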
Tn6 DDE FP: inhibitors of Tn6 peptide binding to human fibrin DD(E) | P02675 | Fibrin DD(E) TRITC-Tn6 fluorescence polarization displacement | inhibition, % at 8.3 µM | 370,000 tested, 0.21% active | AID 720509;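 active means inhibition above a per-campaign cutoff: mean of compounds within control limits plus 3 SD, cut at about 15% in these data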
A number is an active result; n = inactive; x = not tested or not shown. Shown are actives, neighbours in structure and some others; about 2.9% of the full set was active somewhere.

SMILES | Tn7 DDE FP | CRFR2-BP antag | proKLK7 act | CendR NRP1 mod | CRFBP-R2 agonist | Tn6 DDE FP
COc1cc(C(=O)NCC(=O)NNC(=O)CN(C)S(=O)(=O)c2ccc(Cl)cc2)cc(OC)c1OC | n | n | n | 27 | n | n
CC1CCN(CC(=O)Nc2ccccc2-c2ccccc2)CC1 | n | n | n | 36 | n | n
COc1ccc([C@H](OC)[C@@]2(Cc3ccc(O)cc3)N=C(N)N(C)C2=O)cc1 | n | n | n | 21 | n | n
COc1ccc(C(=O)NCc2ccc3c(c2)OCO3)cc1 | n | n | n | n | n | n
Cc1ccc2nc(-c3ccc(CN4CCC5(CC4)CNc4ccccc45)cc3)c(-c3ccccc3)nc2c1 | n | x | n | x | x | n
Cc1cccc(C)c1Nc1nnc(SCC(=O)Nc2cc(S(=O)(=O)N3CCCCC3)ccc2Cl)s1 | n | n | n | 26 | n | n
COc1ccc(-n2c(Cc3cccs3)nnc2SCC(=O)Nc2cccc3ccccc23)cc1 | n | x | n | x | x | n
O=C1CN(S(=O)(=O)c2cc(Cl)ccc2Cl)c2ccccc2N1 | n | n | n | 21.6 | n | n
Cc1c(CN2CCN(CC(C)(C)C)C(CCO)C2)[nH]c2ccccc12 (stereo not drawn) | n | n | n | n | n | n
COc1ccc(N2CCN(C(=O)c3ccc(OCc4c(C)noc4C)c(OC)c3)CC2)cc1 | n | n | n | n | n | n
COc1ccc(C2Nc3ccccc3C(=O)N2Cc2ccc(C)o2)cc1COc1c(C)cccc1C (stereo not drawn) | n | x | x | x | x | n
CC(=O)Nc1sc(/C(C#N)=C/c2ccc(Cl)c(Cl)c2)nc1-c1ccc(C)cc1 | n | n | n | n | 280.7 | n
CC1(C)CC(=O)C2=C(C1)N(Cc1ccco1)C(=O)C2(O)C(F)(F)F (stereo not drawn) | n | 93.8 | n | n | n | n
CN(C(=O)c1ccc(S(=O)(=O)NC2CCCC2)cc1)C1CCCCC1 | n | n | n | n | 51 | n
O=C(CC1SC2=NCCN2C1=O)Nc1ccc(Cl)cc1 (stereo not drawn) | n | n | n | 27.0 | n | n
CC1CC(Nc2ccccc2)=CC(=O)O1 (stereo not drawn) | n | n | n | n | n | n
C=CCN(CC=C)C(=O)c1c(OC)cccc1OC | n | n | n | n | n | n
CCCc1nnc(NC(=O)CCC(=O)N2CCN(Cc3cc(Cl)ccc3OC)CC2)s1 | n | n | n | n | n | n
CC(=O)c1cc(F)c(N2CCCC2)cc1C | n | n | n | n | n | n
C#CCN(Cc1cccc(F)c1)C(=O)c1nnc2c3cc(F)ccc3n(S(=O)(=O)c3ccc(OC)cc3)c2n1 | n | x | n | x | x | n
COc1ccc(C2=CC(c3ccc(F)cc3)n3nnnc3N2)cc1 (stereo not drawn) | n | n | n | 35.4 | n | n
Fc1ccc2nc(-c3ccc(CN4CCC(c5nc6ccccc6[nH]5)CC4)cc3)c(-c3ccccc3)nc2c1 | n | x | n | x | x | n
COCc1cc(N2CCNC[C@@H]2C)ccc1N1CCN(Cc2ccccc2)[C@H](C)C1 | n | x | n | x | x | n
CCCCOc1ccccc1C1C(C(=O)OC)=CN(CC)C=C1C(=O)OC | n | 59.3 | n | n | n | n
CC(C)N1CCc2c(sc(NC(=O)CCc3ccccc3)c2C(N)=O)C1 | n | n | n | n | 62.4 | n
SMILES | Tn7 DDE FP | CRFR2-BP antag | proKLK7 act | CendR NRP1 mod | CRFBP-R2 agonist | Tn6 DDE FP
CCOC(=O)Nc1ccc2c(c1)C(=NNC(=S)NC)c1ccccc1-2 | 14.9 | n | n | n | n | n
Cc1ccc(C(=O)N/C(=C\c2ccc(-c3ccccc3[N+](=O)[O-])o2)C(=O)NCCCN2CCOCC2)cc1 | n | n | n | 26 | n | n
Cc1c(OCc2ccccc2)c(=O)ccn1Cc1ccccc1 | n | n | n | n | n | n
CC1Sc2ccc(S(=O)(=O)N3CCC(C(=O)NCCc4ccccc4)CC3)cc2NC1=O (stereo not drawn) | n | n | n | n | n | n
S=C1SCN(Cc2cccnc2)CN1Cc1cccnc1 | n | n | n | n | 101 | n
COc1ccc(Cn2cc3c(-c4ccc(F)cc4)nnc-3c3cc(OC)c(OC)cc32)cc1 | n | n | n | n | n | n
COC(=O)[C@]12C[C@H](CC(=O)NCc3cccc4ccccc34)C(=O)N(Cc3ccco3)C1=C[C@H](C(C)(C)C)O[C@@H]2C | n | x | n | x | x | n
O=C(COC(=O)Cc1ccc(Cl)cc1)Nc1cc(S(=O)(=O)N2CCOCC2)ccc1N1CCCC1 | n | n | n | 44 | n | n
Cc1cccc(Oc2ccc(Cl)cc2N)c1 | n | n | n | 29 | n | n
CC(C)Oc1cccc(-c2csc(N3CCC(C(N)=O)CC3)n2)c1 | n | x | x | x | x | n
Cc1ccc(CNC(=O)C2CCCN(S(=O)(=O)N3CCC(C)CC3)C2)cc1 (stereo not drawn) | n | n | n | n | n | n
O=C(CSCc1ccccc1)Nc1cc([N+](=O)[O-])ccc1F | n | 85 | n | n | n | n
Cc1cc(OCC(C)CN2CCC(C(O)(c3ccccc3)c3ccccc3)CC2)ccc1Br (stereo not drawn) | n | x | n | x | x | n
CCCCN(C)C(=O)CSc1nnc(-c2cc(OC)c(OC)c(OC)c2)o1 | n | x | n | x | x | n
CC1CCc2c(C(=O)NCc3ccccn3)csc2C1 (stereo not drawn) | n | n | n | n | n | n
CCN(CC)C(=O)C1CCCN(C(=O)Nc2ccc3nsnc3c2)C1 (stereo not drawn) | n | n | 19 | 34 | n | n
COc1cc2c(c(OC)c1OC)C1(CCCCC1)CC2NCC=C(C)C (stereo not drawn) | n | x | n | x | x | n
CCOC(=O)[C@@]12CCCC=C1N(CCc1ccc(Cl)cc1)C(=O)[C@H]2CC(=O)NCc1ccccc1 | n | x | n | x | x | n
Cc1cc(=O)oc2c1ccc1oc(/C(=N/O)c3ccccc3)c(C)c12 | n | 118 | n | n | n | n
COC(=O)C1CN(Cc2ccc(F)cc2)CCS(=O)(=O)N1Cc1cn(Cc2ccccc2)nn1 (stereo not drawn) | n | x | n | x | x | n
CCOCCCNC(=O)c1cc2c(=O)n3cccc(C)c3nc2n1C | n | n | n | n | n | n
CCCOc1ccc(N2C(=O)CC(N3CCN(CCN=CC4C(=O)CC(C)(C)CC4=O)CC3)C2=O)cc1 (stereo not drawn) | n | n | n | 25 | n | n
CCOC(=O)/C=C/COc1ccccc1[N+](=O)[O-] | n | n | n | 28 | n | n
COc1ccc2c(C)cc(SCc3c(C)noc3C)nc2c1 | n | 56 | n | n | n | n
